According to ChEMBL document CHEMBL1155138, “Identification and characterization of a new metallo-beta-lactamase, IND-5, from a clinical isolate of Chryseobacterium indologenes” (Antimicrob Agents Chemother, 2007):
Activity calls are given as the source filed them. The calls are words filed in the database; no cut-off is given here.

What was measured:
[1] = system: Chryseobacterium indologenes; test: Ratio of Kcat to Km of Chryseobacterium indologenes metallo-beta-lactamase IND-5 expressed in Escherichia coli BL21(DE3) assessed as substrate hydrolysis relative to control; parameters: scale not given: the % may be the effect or the level left
Escherichia coli [2] = test: Antimicrobial activity against Escherichia coli HB101 harboring pBC-IND-5 plasmid containing metallo-beta-lactamase IND5 assessed as drug level at which microbial resistance was observed by agar dilution method; type: functional
Escherichia coli [3] = test: Antimicrobial activity against Escherichia coli HB101 harboring pBC-SK plasmid assessed as drug level at which microbial resistance was observed by agar dilution method; type: functional
[4] = system: Chryseobacterium indologenes; test: Activity of Chryseobacterium indologenes metallo-beta-lactamase IND-5 expressed in Escherichia coli BL21(DE3) assessed as substrate hydrolysis
Summary of the method: (§1)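 Purified IND-5 came from E. coli BL21(DE3)/pET-IND-5, induced with 1 mM IPTG for 2 h at 20°C. It was purified by Mono Q then Mono P chromatography in buffers with 50 μM ZnSO4. Substrate hydrolysis was measured under initial-rate conditions in 30 mM sodium cacodylate pH 6.5 plus 50 μM ZnSO4. Km and kcat came from Hanes linearization and are means of three measurements.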

[5] = system: Chryseobacterium indologenes; test: Antimicrobial activity against Chryseobacterium indologenes NF16 isolate assessed as drug level at which microbial resistance was observed by agar dilution method; type: functional
Summary of the method: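 Agar dilution per CLSI guidelines, inoculum 5 × 10^5 CFU per spot; E. coli ATCC 25922 run as quality-control strain.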

[6] = system: Chryseobacterium indologenes; test: Ratio of Kcat to Km of Chryseobacterium indologenes metallo-beta-lactamase IND-5 expressed in Escherichia coli BL21(DE3) assessed as substrate hydrolysis; summary of the method: as §1
[7] = Inhibition of Chryseobacterium indologenes metallo-beta-lactamase IND-5 expressed in Escherichia coli BL21(DE3) using nitrocefin reporter substrate
Summary of the method: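 Purified IND-5 at 0.1 μM was incubated for 15 min at 30°C with increasing concentrations of zinc chelator.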

C[C@@H](O)[C@H]1C(=O)N2C(C(=O)O)=C(SCCNC=N)C[C@H]12 [IMIPENEM ANHYDROUS]
Activity [1]: 2.8%
Activity (Escherichia coli [2]): 1 µg/mL
Activity (Escherichia coli [3]): 0.5 µg/mL
Km [4]: 300 µM
kcat [4]: 7.28 s⁻¹
Activity [5]: 32 µg/mL
kcat/Km [6]: 24000 M⁻¹ s⁻¹

CC1(C)S[C@@H]2[C@H](NC(=O)Cc3ccccc3)C(=O)N2[C@H]1C(=O)O
Activity [1]: 100%
Km [4]: 13 µM
kcat [4]: 10.9 s⁻¹
kcat/Km [6]: 840000 M⁻¹ s⁻¹

CO/N=C(\C(=O)N[C@@H]1C(=O)N2C(C(=O)[O-])=C(C[N+]3(C)CCCC3)CS[C@H]12)c1csc(N)n1
Activity (Escherichia coli [2]): 0.5 µg/mL
Activity (Escherichia coli [3]): < 0.125 µg/mL
Activity [4]: inactive
Activity [5]: 0.5 µg/mL

CC1(C)S[C@@H]2[C@H](NC(=O)C(C(=O)O)c3ccccc3)C(=O)N2[C@H]1C(=O)O (stereo partly specified)
Activity [1]: 6.3%
Km [4]: 320 µM
kcat [4]: 17 s⁻¹
kcat/Km [6]: 53000 M⁻¹ s⁻¹

CC1(C)[C@H](C(=O)O)N2C(=O)C[C@H]2S1(=O)=O
Activity [1]: 0.3%
Km [4]: 1300 µM
kcat [4]: 3.3 s⁻¹
kcat/Km [6]: 2500 M⁻¹ s⁻¹

O=C(Cc1cccs1)N[C@@H]1C(=O)N2C(C(=O)O)=C(/C=C/c3ccc([N+](=O)[O-])cc3[N+](=O)[O-])CS[C@H]12
Activity [1]: 65%
Km [4]: 8 µM
kcat [4]: 4.4 s⁻¹
kcat/Km [6]: 550000 M⁻¹ s⁻¹

CC1(C)S[C@@H]2[C@H](NC(=O)[C@H](N)c3ccc(O)cc3)C(=O)N2[C@H]1C(=O)O [AMOXICILLIN]
Activity (Escherichia coli [2]): >64 µg/mL
Activity (Escherichia coli [3]): 2 µg/mL
Activity [5]: >64 µg/mL

CCN1CCN(C(=O)N[C@@H](C(=O)N[C@@H]2C(=O)N3[C@@H]2SC(C)(C)[C@@H]3C(=O)O)c2ccccc2)C(=O)C1=O [PIPERACILLIN]
Activity [1]: 4.6%
Activity (Escherichia coli [2]): 32 µg/mL
Activity (Escherichia coli [3]): 1 µg/mL
Km [4]: 375 µM
kcat [4]: 14.6 s⁻¹
Activity [5]: 16 µg/mL
kcat/Km [6]: 39000 M⁻¹ s⁻¹

C[C@H]1[C@H](NC(=O)/C(=N\OC(C)(C)C(=O)O)c2csc(N)n2)C(=O)N1S(=O)(=O)O [AZTREONAM]
Activity [4]: inactive
Activity [5]: 32 µg/mL

Cc1nnc(SCC2=C(C(=O)O)N3C(=O)[C@@H](NC(=O)Cn4cnnn4)[C@H]3SC2)s1 [CEFAZOLIN]
Activity [1]: 2.1%
Activity (Escherichia coli [2]): 64 µg/mL
Activity (Escherichia coli [3]): 1 µg/mL
Km [4]: 25 µM
kcat [4]: 0.46 s⁻¹
Activity [5]: 64 µg/mL
kcat/Km [6]: 18000 M⁻¹ s⁻¹

CC1(C)S[C@@H]2[C@H](NC(=O)[C@H](N)c3ccccc3)C(=O)N2[C@H]1C(=O)O
Activity [1]: 8.2%
Km [4]: 150 µM
kcat [4]: 10.3 s⁻¹
kcat/Km [6]: 69000 M⁻¹ s⁻¹

CC(C)(O/N=C(\C(=O)N[C@@H]1C(=O)N2C(C(=O)[O-])=C(C[n+]3ccccc3)CS[C@H]12)c1csc(N)n1)C(=O)O [CEFTAZIDIME]
Activity (Escherichia coli [2]): 0.5 µg/mL
Activity (Escherichia coli [3]): <0.5 µg/mL
Activity [5]: 1 µg/mL

CO/N=C(\C(=O)N[C@@H]1C(=O)N2C(C(=O)O)=C(COC(C)=O)CS[C@H]12)c1csc(N)n1 [CEFOTAXIME]
Activity [1]: 3.7%
Activity (Escherichia coli [2]): 16 µg/mL
Km [4]: 49 µM
kcat [4]: 1.53 s⁻¹
Activity [5]: 32 µg/mL
kcat/Km [6]: 31000 M⁻¹ s⁻¹

C[C@@H](O)[C@H]1C(=O)N2C(C(=O)O)=C(S[C@@H]3CN[C@H](C(=O)N(C)C)C3)[C@H](C)[C@H]12 [MEROPENEM]
Activity [1]: 1.8%
Activity (Escherichia coli [2]): 1 µg/mL
Activity (Escherichia coli [3]): <0.125 µg/mL
Km [4]: 280 µM
kcat [4]: 4.13 s⁻¹
Activity [5]: 16 µg/mL
kcat/Km [6]: 15000 M⁻¹ s⁻¹

CO[C@@]1(NC(=O)C(C(=O)O)c2ccc(O)cc2)C(=O)N2C(C(=O)O)=C(CSc3nnnn3C)CO[C@@H]21 (stereo partly specified)
Activity [4]: inactive

O=C(O)CN(CCN(CC(=O)O)CC(=O)O)CC(=O)O [EDETIC ACID]
Ki [7]: 815 µM

C[C@]1(Cn2ccnn2)[C@H](C(=O)O)N2C(=O)C[C@H]2S1(=O)=O
Activity [4]: inactive

O=C(O)c1cccc(C(=O)O)n1 [DIPICOLINIC ACID]
Ki [7]: 3 µM

c1cnc2c(c1)ccc1cccnc12 [PHENANTHROLINE]
Ki [7]: 7.3 µM
